Data on 25 molecules can be found in ChEMBL document CHEMBL1156026, “Design and synthesis of pyridazinone-based 5-HT(2C) agonists” (Bioorg Med Chem Lett, 2009).

Data set [1] has as its target T1, 5-hydroxytryptamine receptor 2C (Homo sapiens) (UniProt P28335).
T1 sequence (whole entry): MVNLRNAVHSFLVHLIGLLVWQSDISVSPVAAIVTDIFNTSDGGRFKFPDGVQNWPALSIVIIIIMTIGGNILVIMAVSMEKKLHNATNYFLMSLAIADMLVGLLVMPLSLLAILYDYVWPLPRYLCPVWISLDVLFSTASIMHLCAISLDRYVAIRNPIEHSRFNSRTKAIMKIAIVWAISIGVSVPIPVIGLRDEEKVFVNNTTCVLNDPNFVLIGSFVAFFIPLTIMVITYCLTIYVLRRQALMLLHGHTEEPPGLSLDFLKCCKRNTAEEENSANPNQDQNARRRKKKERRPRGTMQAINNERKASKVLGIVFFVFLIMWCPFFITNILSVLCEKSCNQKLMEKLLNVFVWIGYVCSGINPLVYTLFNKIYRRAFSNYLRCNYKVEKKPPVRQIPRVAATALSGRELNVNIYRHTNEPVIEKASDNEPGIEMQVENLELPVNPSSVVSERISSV
The data set is described as follows: (§1) Agonist activity at human recombinant 5HT2C receptor expressed in CHOK1 cells assessed as induction of calcium mobilization by FLIPR assay. It is filed as functional, cell-based. The settings on record: CHO-K1.

Data set [2] deals with T2, 5-hydroxytryptamine receptor 2C (Homo sapiens, UniProt P28335).
T2 sequence (P28335 whole entry): T1 sequence (whole entry)
Described as §1. It is filed as functional, cell-based, CHO-K1.

Data set [3] addresses T2, 5-hydroxytryptamine receptor 2C. The data set can be described thus: Displacement of [3H]meselurgine from human recombinant 5HT2C receptor expressed in Swiss mouse 3T3 cells by SPA. The format is cell-based. In a few lines: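 Competition binding against [3H]-meselurgine at the human 5-HT2C receptor, read by scintillation proximity assay, using membrane preparations made from Swiss 3T3 cells expressing the recombinant receptor.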

Data set [4] has as its target 5-hydroxytryptamine receptor 2A (Homo sapiens, UniProt P28223). The data set is described as follows: Agonist activity at human recombinant 5HT2A receptor expressed in Swiss mouse 3T3 cells assessed as induction of calcium mobilization by FLIPR assay. It is filed as functional, cell-based. As to conditions: for Emax: NIH3T3.
Data set [5] concerns the target 5-hydroxytryptamine receptor 2B (Homo sapiens, UniProt P41595). The data set is described as follows: Agonist activity at human recombinant 5HT2B receptor expressed in Swiss mouse 3T3 cells assessed as induction of calcium mobilization by FLIPR assay. The settings on record: for Emax: NIH3T3. It is filed as functional, cell-based. (In general: A change in cytosolic calcium serves as a functional read-out for many receptors and channels.)

The nature of data set [6]: Efflux ratio of permeability across MDCK cell membrane. The format is ADME, cell-based, Canis lupus familiaris. The settings on record: dog.
Data set [7] can be described thus: Metabolic stability in human liver microsomes. The format is ADME, Microsome. As to conditions: read-out: Stability. (In general: Liver microsomes are vesicles of endoplasmic reticulum, rich in cytochrome P450 enzymes.)
Data set [8] is described as follows: Lipophilicity, log D at pH 7.4. The format is physicochemical. The settings on record: buffer.
In data set [9] the test system is Canis familiaris. The data set can be described thus: Plasma concentration in continuous iv dosed dog. It is filed as ADME, organism-based, Canis lupus familiaris. As to conditions: in vivo.
Data set [10] deals with 5-hydroxytryptamine receptor 1B (Homo sapiens) (UniProt P28222). The data set is described as follows: Binding affinity to human 5HT1B receptor.
5-hydroxytryptamine receptor 1B (Homo sapiens), sequence (P28222 whole entry): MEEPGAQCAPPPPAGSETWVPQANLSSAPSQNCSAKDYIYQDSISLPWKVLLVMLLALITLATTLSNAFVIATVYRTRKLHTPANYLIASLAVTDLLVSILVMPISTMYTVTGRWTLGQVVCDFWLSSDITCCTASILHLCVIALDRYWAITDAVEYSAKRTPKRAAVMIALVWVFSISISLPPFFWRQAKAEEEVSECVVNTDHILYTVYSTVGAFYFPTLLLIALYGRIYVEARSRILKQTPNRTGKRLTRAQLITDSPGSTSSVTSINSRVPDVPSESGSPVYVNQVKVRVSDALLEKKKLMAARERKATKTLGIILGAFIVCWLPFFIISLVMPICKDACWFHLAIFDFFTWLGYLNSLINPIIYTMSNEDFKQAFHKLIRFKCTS
Data set [11] addresses 5-hydroxytryptamine receptor 1D (Homo sapiens) (UniProt P28221). The data set can be described thus: Binding affinity to human 5HT1D receptor.
In data set [12] the target is 5-hydroxytryptamine receptor 6 (Homo sapiens) (UniProt P50406). The data set is described as follows: Binding affinity to human 5HT6 receptor.
5-hydroxytryptamine receptor 6 (Homo sapiens), sequence (P50406 whole entry): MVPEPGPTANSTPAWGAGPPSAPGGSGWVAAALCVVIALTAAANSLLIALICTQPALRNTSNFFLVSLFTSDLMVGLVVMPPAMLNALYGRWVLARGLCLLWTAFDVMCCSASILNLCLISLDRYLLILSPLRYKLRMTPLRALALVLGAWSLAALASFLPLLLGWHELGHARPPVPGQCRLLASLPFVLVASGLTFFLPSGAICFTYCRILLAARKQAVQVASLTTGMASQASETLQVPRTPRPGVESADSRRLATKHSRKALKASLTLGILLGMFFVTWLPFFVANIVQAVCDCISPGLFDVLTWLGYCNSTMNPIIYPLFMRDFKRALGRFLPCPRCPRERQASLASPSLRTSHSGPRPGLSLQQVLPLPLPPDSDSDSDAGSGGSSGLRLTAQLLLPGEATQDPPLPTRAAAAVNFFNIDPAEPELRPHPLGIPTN
For data set [13], the target named is T3, B2 bradykinin receptor (Homo sapiens) (UniProt P30411).
T3 sequence (whole entry): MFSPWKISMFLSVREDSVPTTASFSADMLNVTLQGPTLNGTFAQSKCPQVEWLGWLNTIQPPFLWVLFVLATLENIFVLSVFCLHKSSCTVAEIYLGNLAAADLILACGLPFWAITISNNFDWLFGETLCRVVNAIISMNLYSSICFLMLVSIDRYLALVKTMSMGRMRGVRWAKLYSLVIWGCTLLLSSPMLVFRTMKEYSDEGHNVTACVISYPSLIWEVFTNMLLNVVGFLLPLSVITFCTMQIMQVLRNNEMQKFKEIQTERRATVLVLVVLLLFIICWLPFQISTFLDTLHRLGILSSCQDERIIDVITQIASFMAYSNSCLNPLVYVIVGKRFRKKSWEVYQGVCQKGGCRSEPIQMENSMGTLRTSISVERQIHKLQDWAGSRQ
The data set is described as follows: Binding affinity to human bradykinin B2 receptor.

Data set [14] deals with GABA-A receptor; agonist GABA site (Homo sapiens) (UniProt P14867+P47870+P28472+P48169+P34903+P18505+P47869+P31644+Q16445). The data set can be described thus: Binding affinity to human GABAA receptor. It is filed as protein-complex assay.
Data set [15] deals with Canis familiaris. The data set can be described thus: Increase in urethral pressure in continuous iv dosed dog model of stress urinary incontinence. The format is functional, Canis lupus familiaris, Urethra.

5-hydroxytryptamine receptor 2B, sequence (P41595 whole entry): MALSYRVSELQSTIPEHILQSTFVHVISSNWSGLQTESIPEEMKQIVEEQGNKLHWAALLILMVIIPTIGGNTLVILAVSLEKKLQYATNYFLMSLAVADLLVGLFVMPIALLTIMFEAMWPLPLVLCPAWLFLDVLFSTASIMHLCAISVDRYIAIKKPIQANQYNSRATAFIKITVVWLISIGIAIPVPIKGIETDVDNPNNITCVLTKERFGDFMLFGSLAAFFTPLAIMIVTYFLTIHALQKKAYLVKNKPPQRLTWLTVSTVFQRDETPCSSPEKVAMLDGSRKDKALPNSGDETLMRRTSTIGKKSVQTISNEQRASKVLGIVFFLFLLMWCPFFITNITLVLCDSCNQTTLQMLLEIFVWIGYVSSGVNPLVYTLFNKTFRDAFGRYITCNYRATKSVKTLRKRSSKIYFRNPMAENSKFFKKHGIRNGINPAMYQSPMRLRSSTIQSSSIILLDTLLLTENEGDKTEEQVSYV
5-hydroxytryptamine receptor 2A, sequence (P28223 whole entry): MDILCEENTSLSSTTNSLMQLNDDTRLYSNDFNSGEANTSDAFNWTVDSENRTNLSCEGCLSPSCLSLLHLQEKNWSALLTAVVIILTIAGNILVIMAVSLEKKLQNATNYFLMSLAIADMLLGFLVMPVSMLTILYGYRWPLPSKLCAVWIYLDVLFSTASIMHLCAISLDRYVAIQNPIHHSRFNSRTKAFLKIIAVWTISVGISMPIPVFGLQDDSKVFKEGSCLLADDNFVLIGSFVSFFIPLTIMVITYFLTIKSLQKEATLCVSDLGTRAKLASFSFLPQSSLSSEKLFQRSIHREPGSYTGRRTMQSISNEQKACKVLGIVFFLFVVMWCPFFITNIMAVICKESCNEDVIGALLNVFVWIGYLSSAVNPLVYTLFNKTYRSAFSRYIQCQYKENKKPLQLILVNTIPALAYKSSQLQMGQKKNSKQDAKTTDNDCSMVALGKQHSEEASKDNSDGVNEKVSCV
5-hydroxytryptamine receptor 1D (Homo sapiens), sequence (P28221 whole entry): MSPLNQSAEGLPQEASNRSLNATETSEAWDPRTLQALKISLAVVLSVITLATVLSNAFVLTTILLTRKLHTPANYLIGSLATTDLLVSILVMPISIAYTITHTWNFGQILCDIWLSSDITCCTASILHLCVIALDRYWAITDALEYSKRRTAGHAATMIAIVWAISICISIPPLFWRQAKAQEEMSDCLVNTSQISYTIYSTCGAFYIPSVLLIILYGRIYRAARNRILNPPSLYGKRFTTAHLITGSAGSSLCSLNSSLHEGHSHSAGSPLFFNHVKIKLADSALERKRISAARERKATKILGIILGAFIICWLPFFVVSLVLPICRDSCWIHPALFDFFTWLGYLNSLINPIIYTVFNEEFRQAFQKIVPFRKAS

Broadly, the Emax is the maximal effect, on the per cent scale that the assay sets. Usually EC50 stands for the concentration needed to bring the measured effect to its halfway point. For `O=c1ccc(N2CCNCC2)nn1CCOc1ccccc1Br`, in data set [1], the Emax came to 34%. Further, the EC50 in data set [2] worked out at 101 nM.
As usually defined, the Ki is the dissociation constant of the complex between target and ligand, obtained from inhibition or displacement. Take `O=c1ccc(N2CCNCC2)nn1CCOc1ccccc1C(F)(F)F`: the Emax worked out at 45% in data set [1] and 49% in data set [4]. Besides, the EC50 was 47 nM in data set [2], 1090 nM in data set [4] and more than 10000 nM in data set [5]. The Ki in data set [3] was determined as 424 nM.
With `C[C@@H](Cn1nc(N2CCNCC2)ccc1=O)Oc1ccccc1Cl`, the Emax in data set [1] was found to be 87%. Besides, the EC50 in data set [2] was determined as 360 nM.
As for `O=c1c2c(c(N3CCNCC3)nn1CCOc1ccccc1Cl)CCC2`, in [2], the EC50 was more than 10000 nM.
As to `CC[C@@H]1CNCCN1c1ccc(=O)n(CCOc2ccccc2Cl)n1`, the Emax in data set [1] turned out to be 41%. For the same molecule, the EC50 in data set [2] was determined as 407 nM.
The efflux ratio is the permeability from basolateral to apical divided by that in the opposite direction, in the common usage. The term logD denotes lipophilicity at a set pH, counting ionised and neutral species. `Clc1ccccc1CCOc1cncc(N2CCNCC2)n1`: the Emax in [1] turned out to be 69%; in [4] it was 56%; in data set [5], 42%. Moreover, the EC50 in [2] was found to be 10 nM; in data set [4] it was 308 nM; in [5], 187 nM. Besides, the efflux ratio in [6] worked out at 2. The microsomal CLint in data set [7] worked out at 94 µL/min/mg. In data set [8], this molecule gave a logD of 2.2.
As for `Cc1cc(=O)n(CCOc2ccccc2Cl)nc1N1CCNCC1`, the Emax in data set [1] stood at 31%. Also, in data set [2], the EC50 is 510 nM.
The matching figures for `C[C@H](COc1ccccc1Cl)n1nc(N2CCNCC2)ccc1=O`: 55% and more than 1920 nM.
Turning to `O=c1ccc(N2CCNCC2)nn1CCOc1ccccc1`, in data set [2], the EC50 was more than 10000 nM.
On the same count and under the same terms, the value for `O=c1ccc(N2CCNCC2)nn1CCOc1ccc(Cl)cc1` was more than 10000 nM.
In the case of `C[C@H](Cn1nc(N2CCNCC2)ccc1=O)Oc1ccccc1Cl`, in data set [1], the Emax is 53%. Further, in [2], the EC50 was determined as 858 nM.
In the case of `Cc1cc(N2CCNCC2)nn(CCOc2ccccc2Cl)c1=O`, in [2], the EC50 was more than 10000 nM.
On the same count and under the same terms, then `COc1ccccc1OCCn1nc(N2CCNCC2)ccc1=O`, with more than 10000 nM; and `O=c1ccc(N2CCNCC2)nn1CCOc1cccc(Cl)c1`, with more than 10000 nM.
As for `O=CC1CNCCN1c1ccc(=O)n(CCOc2ccccc2Cl)n1` (stereo not given), the EC50 in [2] was more than 9980 nM.
As for `N#Cc1ccccc1OCCn1nc(N2CCNCC2)ccc1=O`, the Emax in data set [1] worked out at 69%. Further, the EC50 in data set [2] was 114 nM.
Consider `Clc1cccc(N2CCNCC2)c1`, for which the Emax in data set [4] worked out at 58%.
`C[C@@H](COc1ccccc1Cl)n1nc(N2CCNCC2)ccc1=O`: the results for the maximal response (Emax) in data set [1], in data set [4] and in data set [5] were 77%, 69% and 30%, respectively. Moreover, the EC50 in [2] came out at 25 nM; in data set [4] it was 65 nM; in [5], 506 nM. Besides, the Ki in data set [3] is 728 nM.
For `C[C@@H]1CNCCN1c1ccc(=O)n(CCOc2ccccc2C(F)(F)F)n1`, the results for the Emax in [1] and in [4] were 51% and 61%, respectively. Further, the EC50 was 11 nM in [2], 41 nM in data set [4] and more than 2610 nM in data set [5]. Moreover, in data set [3], the Ki was 89 nM. Besides, the concentration with Canis familiaris [9] was found to be 52 nM. Moreover, the Activity in data set [10] was less than 1000 nM; in [11], less than 1000 nM; in data set [12] it was less than 1000 nM; in data set [13], less than 1000 nM; in [14], less than 1000 nM; with Canis familiaris [15], more than 20%.
Turning to `Cc1ccccc1OCCn1nc(N2CCNCC2)ccc1=O`, the Emax in data set [1] was determined as 36%. Besides, the EC50 in data set [2] is more than 4550 nM.
For the molecule `O=c1ccc(N2CCNCC2)nn1CCOc1cccc(Cl)c1Cl`, the EC50 in [2] is more than 2130 nM.
The same measure, in the same setting: then `C[C@H]1CN(c2ccc(=O)n(CCOc3ccccc3Cl)n2)CCN1`, with more than 10000 nM.
Consider `O=c1ccc(N2CCNCC2)nn1CCOc1ccccc1Cl`, for which the Emax in [1] is 58%; in data set [4], 41%. Moreover, the EC50 in data set [2] was 164 nM; in [4] it was 254 nM; in [5], more than 10000 nM. In addition, in [6], the efflux ratio turned out to be 5. Moreover, the microsomal CLint in data set [7] was less than 7 µL/min/mg. This molecule also gave a logD in data set [8] of 0.6. In data set [3], the Ki turned out to be 1600 nM.
As for `C[C@H]1CNCCN1c1ccc(=O)n(CCOc2ccccc2Cl)n1`, the EC50 in [2] is more than 10000 nM.
Turning to `C[C@@H]1CNCCN1c1ccc(=O)n(CCOc2ccccc2Cl)n1`, the Emax in data set [1] stood at 51%; in [4] it was 42%. Besides, the EC50 in [2] was 25 nM; in data set [4], 114 nM; in data set [5], more than 10000 nM. Also, in [6], the efflux ratio worked out at 6. Besides, in [7], the microsomal CLint is 9.8 µL/min/mg. The logD in data set [8] amounted to 0.9. Also, in data set [3], the Ki was 325 nM.
